Experiment: Toxicity liver stage against HepG2, at 10uM
Type: cell-based
Parameters: test concentration 10 uM, cell line HepG2-A16-CD81EGFP
Details: human, HepG2-A16-CD81EGFP cells; read-out: INHIBITION
In short: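 Uninfected HepG2-A16-CD81EGFP cells, 3 × 10^3 per well, 1536-well, plated on prespotted compound at 10 μM final, parasite-free screening media added to match infected plates; puromycin 10 μM positive, DMSO 0.5% negative; run in parallel with 48 h PbLuc assay at 37 °C, 5% CO2; viability by CellTiter-Glo luminescence, normalized to controls.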

Row | SMILES | cytotoxicity at 10 µM
1 | O=c1c2ccccc2nc2n1CCC2O (stereo not drawn) | 7.68%
2 | CN(C)C(=O)C1CCCN1c1ncnc2ccsc12 (stereo not drawn) | 4.04%
3 | CC1=C[C@@H](CN2CCC(CO)CC2)[C@H](C(C)C)C[C@H]1Cc1nnc(C)o1 | 8.24%
4 | CC(C)CN1C[C@@H]2OCC(=O)N(c3ccccc3)[C@@H]2C1 | 1.08%
5 | CNC(=O)C(C)(C)N1CCC[C@H]1C(=O)NCC1CC1 | 2.05%
6 | COCC(O)CN1CC(C)(C)CN(C(=O)CCc2ccccc2)CC1=O (stereo not drawn) | -1.83%
7 | OC1CN(c2nc3c(C(F)(F)F)cccc3s2)C1 | -8.37%
8 | CCCc1nnsc1C(=O)NCC1CCN(c2ncccn2)CC1 | 10.6%
9 | Cc1ccc(CN2CCC3(CCCN(C(=O)N(C)C)C3)C2)cc1 (stereo not drawn) | 6.28%
10 | CC(C)C(=O)N1CCC12CCCN(C(=O)c1ccnnc1)C2 (stereo not drawn) | 7.8%
11 | O=C(CC1CC1)N1CCC2(CC(=O)N(c3cccc(F)c3)C2)C1 (stereo not drawn) | -148%
12 | Cc1nc(N(C)C)nc2c1COCC21CCN(C(=O)C2CC2)C1 (stereo not drawn) | 4.27%
13 | Cn1ccnc1CN1CC2(CCN(Cc3ccncc3)C2)C1 | -5.76%
14 | CCN1C[C@H]2CCN(c3ncccn3)CC[C@H]2S1(=O)=O | -7.08%
15 | CCOCC(=O)N1CCCn2c(nnc2Cn2cccc2)C1 | -130%
16 | COCC1c2c(cnn2C)CCN1Cc1ccsc1 (stereo not drawn) | -13.3%
17 | COc1ccc(OC)c(NC(=O)c2nc3ccccc3n(C)c2=O)c1 | -4.71%
18 | CCS(=O)(=O)Nc1ccc(C(=O)NCCCN2CCCC2)cc1 | 1.83%
19 | CC(C)N1CCOCC2(CN(Cc3ccco3)CCO2)C1 (stereo not drawn) | -7.53%
20 | COc1ncccc1C(=O)N1CC[C@H]2C[C@@H](C)O[C@@H]2C1 | -7.63%
21 | Cc1cc(C(=O)N(C)C)nc(C2(C)CCCN2c2ccnc(C)n2)n1 (stereo not drawn) | -7.49%
22 | CNC(=O)C1(CCCc2ccccn2)CN(Cc2nccn2C)C1 | -1.23%
23 | O=C(CN1CCNC1=O)NCc1ccc2sccc2c1 | 5.05%

Row | SMILES | cytotoxicity at 10 µM
24 | CCCn1nccc1-c1cc(C2CCN(S(C)(=O)=O)CC2)nc(C)n1 | -10.7%
25 | CC(C(=O)N(Cc1ccccc1)CC(F)(F)F)S(C)(=O)=O (stereo not drawn) | 11%
26 | Cc1ccc(C2CSCCN2C(=O)c2cccnc2)cc1 (stereo not drawn) | -4.11%
27 | Cc1cc(C(=O)NC(C)Cc2ccccc2Cl)n(C)n1 (stereo not drawn) | 2.8%
28 | O=C(Cc1cccc(F)c1F)NS(=O)(=O)c1ccc(Cl)cc1F | -6.11%
29 | CCOCCCNc1nc(CS(=O)(=O)c2ccccc2)cs1 | 9.75%
30 | CN(C)Cc1ccccc1NC(=O)c1ccc(C#N)cc1 | 4.2%
31 | CCCN(CC)Cn1ncc2cn(-c3ccccc3)nc2c1=O | 1.44%
32 | CC(C)(C)CCS(=O)(=O)NCCc1csc(N2CCCC2)n1 | 8.37%
33 | Cc1ccc(CN(C(=O)NCC2CCS(=O)(=O)C2)C2CC2)o1 (stereo not drawn) | -144%
34 | Cc1cccc2c1OCCC2NCc1c(C(C)C)nn(C)c1N(C)C (stereo not drawn) | 0.423%
35 | O=C(NC1CC1)c1cnc2n1CCCC2 | -6.81%
36 | COc1ccc2c(c1)CCCN2C(=O)CNCC1CN(C)CCO1 (stereo not drawn) | 4.78%
37 | CN(Cc1cc(Br)cn1C)C(=O)c1ccon1 | -3.33%
38 | Cn1cc(C2CCCN2CC(=O)N(CCC#N)Cc2ccco2)cn1 (stereo not drawn) | -6.18%
39 | Cc1cc(C(=O)NC(CC(C)C)C(=O)Nc2cc[nH]n2)c(C)o1 (stereo not drawn) | -11.7%
40 | O=C(Cn1cccnc1=O)NCC1Cc2ccccc2O1 (stereo not drawn) | -4.62%
41 | CC1CN(C(=O)c2ccnc(-n3cncn3)c2)c2ccccc2S1 (stereo not drawn) | -5.69%
42 | Cc1cc(CN(C)C(=O)NCc2ccnc(OC3CCCC3)c2)no1 | 9.52%
43 | O=C(CCCc1ccccn1)N1CCC(Nc2cccnn2)CC1 | -9.73%
44 | CC(=O)NCCCOc1c(C)cccc1Cl | 0.238%
45 | O=C(NCC1CC1)c1cc(Cl)c2c(c1)OCCCO2 | 0.344%
46 | CCCN1CCN(C(=O)c2cnn(-c3ccccc3F)c2)CC1 | 0.313%

Row | SMILES | cytotoxicity at 10 µM
47 | CC(C)CNC(=O)Nc1cccc(CN2CCOC2=O)c1 | -1.1%
48 | COC(=O)c1ccc(NC(=O)[C@@H]2CCCN2C(=O)c2ccco2)s1 | -3.45%
49 | Cc1ccc(OCC(=O)Nc2cnccc2SCCCO)cc1C | -2.35%
50 | Cc1c(-c2nc(-c3cccc(CN4CCOCC4)c3)no2)cnn1C | -0.988%
51 | Cn1cc(C#N)cc1C(=O)NC1(C#N)CCSCC1 | -7.23%
52 | Cn1cnnc1Sc1ccc(NC(=O)C2CC2)cc1Cl | 0.118%
53 | COCCN1CCN(CC(=O)N(C)Cc2ccsc2)CC1C (stereo not drawn) | -127%
54 | CCCN(C(=O)c1cc2c([nH]c1=O)CCCC2=O)C1CCCCC1 | -0.708%
55 | CC(C)OCCn1nnnc1Cc1ccc(Br)cc1 | -5.58%
56 | CC(O)CN1CCC(CN(C)Cc2cc(C#N)ccc2F)CC1 (stereo not drawn) | 2.05%
57 | CC1CN(C(=O)NCCc2nc(C(C)C)no2)CCO1 (stereo not drawn) | -0.745%
58 | Cc1nc(S(=O)(=O)CCn2cccn2)n(C2CCCC2)c1C | -0.829%
59 | COc1ccc(Br)cc1CCC(=O)N1CCSCC1 | 5.48%
60 | CS(=O)(=O)N1CCCN(c2nccn3cnnc23)CC1 | -8.85%
61 | CCN(Cc1nc(Cc2ccccc2)no1)C1CC1 | 6.26%
62 | N#Cc1c(F)cccc1N1CCCC(C(=O)Nc2nncs2)C1 (stereo not drawn) | 4.48%
63 | COCCN(C(=O)c1cc(-c2ccc(C)s2)[nH]n1)C1CC1 | 11.6%
64 | CC(C)C(C(=O)NCc1ccccc1-n1cccn1)N(C)C (stereo not drawn) | -3.17%
65 | CC(c1ccccc1)N(C)C(=O)Cn1cc(NC(=O)C(C)(C)C)cn1 (stereo not drawn) | 4%
66 | CCn1c(C)nnc1CN(C)C1CCN(Cc2nccn2C)C1 (stereo not drawn) | 17.8%
67 | COc1ccc(C(C)=O)c(OCC(=O)NC(C)c2ccc(F)cc2)c1 (stereo not drawn) | 2.68%
68 | O=C(NCCCn1cccn1)C1(c2ccc(F)cc2)CC1 | -6.13%
69 | Cc1ccc(-c2cc(C(=O)NC(C)C(=O)N3CCCCC3)on2)cc1 (stereo not drawn) | -7.17%

Row | SMILES | cytotoxicity at 10 µM
70 | COc1cccc(NC(=O)N(CCO)Cc2ccsc2)c1 | -9.87%
71 | CCS(=O)(=O)CCn1ccc(NC(=O)CCc2cccc(C)c2)n1 | 2.94%
72 | Cc1ccc(-c2ccnc3cc(CC(=O)N4CCN(C)CC4)nn23)cc1 | -1.72%
73 | CN1CSC[C@H]1C(=O)N1CCC(Cc2ccccc2F)CC1 | 1.01%
74 | O=C(Nc1cnn(CC(=O)N2CCCO2)c1)c1ccccc1 | -0.134%
75 | Cc1cc(C)c2c(NCc3nncn3C3CCCCC3)ncnc2n1 | -0.404%
76 | CC(C)[C@@H]1CN(Cc2cnc3c(S(C)(=O)=O)cnn3c2)C[C@H]1N(C)C | -3.5%
77 | Cc1cccc(-c2ncc(CNC(C)CO)cn2)c1 (stereo not drawn) | 2.16%
78 | CC(C)c1nc(CN(C)C(=O)c2ccc3c(c2)OCO3)cs1 | -1.1%
79 | Cc1csc(N2CCC(CCN3CCCC3=O)CC2)n1 | -5.7%
80 | COc1cnc(N2CCCN(c3ccc(F)cc3)CC2)nc1 | -10.6%
81 | Cc1cc(S(=O)(=O)NCC2CNCCOC2)c(C)cc1Cl (stereo not drawn) | -0.708%
82 | Cc1ccc(NC2(C(=O)NCCCc3c(C)n[nH]c3C)CCCC2)cc1 | -10.1%
83 | O=C(CCC(=O)N1CCC(OCc2cccnc2)CC1)c1ccccc1 | -3.33%
84 | CCCNC(=O)N1CCc2ccc(S(=O)(=O)N3CCOCC3)cc2C1 | -2.56%
85 | CN(C)C(=O)c1ccc2c(c1)N(C)C(CC(=O)NCc1ncc[nH]1)CO2 (stereo not drawn) | -5.93%
86 | COCCN(Cc1cnn(C)c1)c1nc(C)nc2sccc12 | -138%
87 | CC(C)c1cc(-c2nn3c(C(C)C)nnc3s2)[nH]n1 | 0.999%
88 | Cc1nccc(-c2ccccc2)c1C(=O)N1CC[C@](C)(O)[C@H](C)C1 | 3.41%
89 | CC(C)CCN1CCNC(=O)C1CC(=O)N1CCc2sccc2C1 (stereo not drawn) | -7.01%
90 | CCCN(CCO)C(=O)C1CCC(=O)N(CCc2ccc(Cl)cc2)C1 (stereo not drawn) | -12.5%
91 | O=C(c1cncc(N2CCC3(CCNCC3)CC2)n1)N1CCCC1 | -14.6%
92 | O=C(c1ccc2[nH]c(=O)[nH]c2c1)N1CCC(Nc2cccnn2)CC1 | 0.00528%

Row | SMILES | cytotoxicity at 10 µM
93 | CC(C)c1noc(CCC(=O)NC(C)c2ccccn2)n1 (stereo not drawn) | -5.86%
94 | CC(C(=O)NCc1ccnc(N2CCCCCC2)c1)n1cccn1 (stereo not drawn) | -15.8%
95 | O=C(Cc1csc(-c2ccsc2)n1)N1CCN(c2cnccn2)CC1 | -7.12%
96 | CC(C)(C)c1nc(CN2CCCC(c3noc(C4CC4)n3)C2)no1 (stereo not drawn) | -14.4%
97 | O=C(NCCn1ccnc1)N1CCCN(Cc2cccs2)CC1 | -29.7%
98 | CCN1CCN(CCNC(=O)c2sc(C(C)C)nc2C)CC1 | 6.23%
99 | CC(=O)N(Cc1noc(C)n1)C1CCN(Cc2ccccn2)C1 (stereo not drawn) | -5.82%
100 | CC(C)NC(=O)N1CCc2c(CNc3ncccn3)cncc2C1 | 5.83%
101 | CS(=O)(=O)NCCNCc1ccc(Br)s1 | -3.04%
102 | CCN1CCn2c(C)cnc2C12CCN(C(=O)C(C)C)CC2 | 3.06%
103 | CC(C)c1cc(=O)[nH]c(C(C)(C)N)n1 | -1.05%
104 | CN1CC(=O)N(c2ccsc2)CC12CCN(S(=O)(=O)c1ccccc1)C2 (stereo not drawn) | 1.5%
105 | c1cnn(CCCO[C@@H]2CN(C3CCOCC3)[C@@H]3CCCO[C@@H]32)c1 | 4.56%
106 | Cc1noc(C)c1CN1CCC2(CC1)CN(c1ccccn1)CCO2 | -3%
107 | O=C(c1cccs1)N1CCC[C@]2(C[C@@H](OCc3ccncc3)CO2)C1 | 7.92%
108 | CC(C)Nc1nc2c(cc1C(=O)NCC1CC1)CCN(S(C)(=O)=O)CC2 | -1.48%
109 | CCc1ccc(CN2CCC3(CCCN(C(=O)c4cnccn4)C3)C2)o1 (stereo not drawn) | -127%
110 | Cn1cc(CNC2CC3(CCN(CC4CC4)CC3)c3ccccc32)cn1 (stereo not drawn) | -8.22%
111 | CC(=O)N1CCC2(CC1)CC(N1CCOCC1)c1ccc(C)cc12 (stereo not drawn) | -137%
112 | CN(Cc1ccco1)C1CCC12CCN(C(=O)c1ccnnc1)CC2 (stereo not drawn) | 0.081%
113 | Cc1noc(C)c1C(=O)N1C[C@@H]2CC[C@H]1CN(c1cnccn1)C2 | 8.32%

Reference: ChEMBL document CHEMBL4513216, “Probing the Open Global Health Chemical Diversity Library for Multistage-Active Starting Points for Next-Generation Antimalarials” (ACS Infect Dis, 2020)
